In the RNAGym collection of RNA variant scans (doi:10.1126/science.aae0568) one finds yeast fitness data, which are given here for 167 variants.

Fewer inactive variants are shown than the library holds.

The labels stand for the following.
B1: tRNA (parent)
chain: GUUCCGUUGGCGUAAUGGUAACGCGUCUCCCUCCUAAGGAGAAGACUGCGGGUUCGAGUCCCGUACGGAACG

The variants in the data set derive from B1. As to the kind of experiment: yeast fitness relative to wild type (ratio to wild type); higher = fitter; tRNA-Arg(CCU), competitive growth, 37 C, YPD. The gist of the method:
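Changes in genotype frequencies gave Darwinian fitness relative to wild type. Frequencies were read by 100-nucleotide paired-end sequencing of gene amplicons before and after pooled Saccharomyces cerevisiae strains, carrying tRNA-Arg(CCU) gene variants at the native locus, were competed in YPD at 37°C for 24 hours in six replicates. A genotype was kept only with ≥ 100 starting reads, and estimates < 0.5 were set to 0.5.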
For C31A A57G, the yeast fitness is 0.777.

With C31A A57C, the yeast fitness amounted to 0.544. On to C30U G41A A69C, for which the yeast fitness is at most 0.5.

On to C30U G39A C62U G68C, for which the yeast fitness was found to be 0.571.

C30G C31A A36G G63C: the yeast fitness was at most 0.5. On to C30U C34A A36G C60U A70U, for which the yeast fitness was at most 0.5.

As to C30G A57G, the yeast fitness was 0.616.

In the case of C30G A57U, the yeast fitness was found to be 0.609. Then C30A U47C G67U, with at most 0.5. Then C30U U32G A37G G63A, with at most 0.5. The result for C31A C33U G41A C62A reads at most 0.5; that for C31A A43G A70U, 0.708; that for C30G C31U, 0.678.

Turning to C30U U54A G68C, the yeast fitness was at most 0.5. The result for C30G C33U A45U reads 0.57; that for C30U C46U G50A A69G, 0.605; that for C30U A40G C49U, 0.632. The result for C30U A37G A42G C60G reads 0.516; that for C30G U64A, 0.784.

C30G C31G G38C C46G C49U: the yeast fitness came to 0.532.

Turning to C31A G38A C46U A69U, the yeast fitness was at most 0.5.

For the variant C30U C61U G63A A65G, the yeast fitness is at most 0.5. Then C30U C61G A65C, with at most 0.5; and C31A A37C U47C G67A, with at most 0.5. Regarding C31A A40G A43G G52C U59G, the yeast fitness was at most 0.5. Then C30G A57U C60G, with at most 0.5; and C30U C46G G52A, with 0.6; and C30G U59G C66A, with at most 0.5. The result for C30G C34G G63C reads at most 0.5; that for C31A C33G, 0.569. As to C30G C46A U47G C49A G52A G58C C61U U64G A65G, the yeast fitness was at most 0.5. For C30G A65G, the yeast fitness came out at 0.639. Then C31A C33U C55G, with at most 0.5; and C30U A43U U54A, with 0.541. The result for C30G U35C C62U reads 0.551; that for C30A G56A C60G, at most 0.5; that for C30U C46A C66U, 0.83. For the variant C30G C31G G38C C46G, the yeast fitness was found to be 0.768.

In the case of C30U C31G A65C, the yeast fitness turned out to be 0.821. The result for C30U G39A C60G reads 0.57. The result for C30G A42U A45G C61U G67A reads at most 0.5; that for C31A C49G, 0.64. Then C30U A36C A37G U47C, with at most 0.5; and C31A A42G A57U U59A, with at most 0.5.

As for C30A G63A U64C, the yeast fitness was 0.893. The result for C30U C31G reads 0.79. Then C30U C31A, with 0.754; and C31A A43U G63A A70C, with at most 0.5; and C31A A43U G68U, with 0.72. The result for C30G C31G U64C A65C reads at most 0.5. Take C30G C55U: the yeast fitness turned out to be 0.622.

For C30G U64A A70C, the yeast fitness is at most 0.5. Then C30U G48C G68C, with 0.636; and C30U C31G G39C C55A C62U A70U, with at most 0.5; and C31A A37U G67C, with 0.575. The result for C30U U59G reads 0.898; that for C31A A65C G67A, at most 0.5. As to C30G C33G C34U A42U C55A, the yeast fitness was at most 0.5. The result for C30U A45U A57C reads 0.566. The result for C30U C33U reads 0.669; that for C30U C33G, 0.691; that for C30U G51C C61A, 0.635.

Take C30G G51C G56U: the yeast fitness stood at 0.628. The result for C30G U35A C62U reads at most 0.5; that for C30G C46A C60A, at most 0.5; that for C30U C33G A65C, 0.577. The result for C30U G50C C61G reads at most 0.5; that for C31A A37C, 0.665. The result for C31A A37G reads 0.672. With C30U U47A C66A, the yeast fitness was at most 0.5. In the case of C30U C46U A70G, the yeast fitness worked out at 0.601. The result for C30G C33G G48C C60A reads 0.586.

As for C30G G58C, the yeast fitness amounted to 0.637. For the variant C30G G51C A65G, the yeast fitness was at most 0.5.

As for C30U A42U A43C A70C, the yeast fitness was at most 0.5.

Turning to C30U A45G G48C G58C U59A, the yeast fitness was 0.548. The result for C30U U32A A36U A37U C62U A69U reads at most 0.5.

Regarding C30U C61G, the yeast fitness worked out at 0.671.

C30U C61U: the yeast fitness was determined as 0.826. Consider C30G A57G G63A, for which the yeast fitness was at most 0.5. Consider C30G C33G A69C, for which the yeast fitness is 0.544.

C30U G63C A69U: the yeast fitness came to 0.527. Turning to C30G C31G A43G G56C, the yeast fitness is at most 0.5. Turning to C30A U35A C61G, the yeast fitness was at most 0.5. The result for C30U C31U C49A reads at most 0.5; that for C30U U35A G63C A65U, at most 0.5. C30U U35A G63C A65C: the yeast fitness was at most 0.5. The result for C30G U47C reads 0.701. The result for C30G A37C C46G reads at most 0.5. The result for C30G U47A G68A reads at most 0.5; that for C30G C31U G56A C62U A69G, at most 0.5. Turning to C30A U32G G67A A69C, the yeast fitness is at most 0.5. Then C30G A40U C46U, with 0.558; and C31A A40G A43C G44A, with at most 0.5. Turning to C30U U53G A69U, the yeast fitness was at most 0.5.

With C30G A43C C60G C66U, the yeast fitness is at most 0.5.

Regarding C30A G56U A65G, the yeast fitness is at most 0.5.

C30G C34G G39C A69C: the yeast fitness is at most 0.5. The result for C30G C34U U47A C49A reads 0.691; that for C31A A37G C55U A57G, 0.531; that for C31A A37G G38A A40G, at most 0.5. Then C30U G38C A65G, with 0.53. Then C30U C49G C61U, with 0.547.

On to C30U U32A A36U A37U, for which the yeast fitness was at most 0.5.

With C30G C33U G58C U64A, the yeast fitness was 0.56. The result for C30G C33G A70U reads 0.532. Then C31A A45U A70U, with 0.789. For the variant C30U U54A G63A, the yeast fitness came out at 0.704. Then C30A U47C, with 0.775; and C30G A43U G48C U64G, with at most 0.5. The result for C30G A37C A45G reads 0.633; that for C30U A65U C66G, at most 0.5; that for C30A G63C, 0.774. Then C31A A65U, with 0.725. On to C30U A43C, for which the yeast fitness was found to be 1.04. Then C30U A43U, with 1.03. Then C30U U35A C62A, with at most 0.5; and C30U G39A A40G G67A, with at most 0.5. The result for C30U C34G G39A C49G C61U reads at most 0.5. In the case of C30G A45C C46U, the yeast fitness is 0.612.

Consider C30U C34U A37U U59C A65U, for which the yeast fitness was at most 0.5.

Consider C30G A43C C62U, for which the yeast fitness worked out at 0.533. Then C31A C49G G56C A70U, with at most 0.5.

As to C30U A45C G52C, the yeast fitness was found to be 0.568. In the case of C30U G58A C61G G68C A70U, the yeast fitness was at most 0.5.

C30U A40C C49G: the yeast fitness is at most 0.5. In the case of C31A A36U U53A, the yeast fitness is at most 0.5.

As for C30G C46G, the yeast fitness is 0.693. Then C30U G48A G67A, with at most 0.5; and C30A G56U, with 0.831; and C30A G56C, with 0.639. C30A G56A: the yeast fitness came out at 1.04. With C30G A45G G56A, the yeast fitness is 0.526. The result for C30G C31U C61G reads 0.557.

Consider C30U C46G C49U A69C, for which the yeast fitness is at most 0.5. The result for C30G C62A reads 0.61. Then C30G C62G, with 0.551. The result for C30U C66U reads 0.777; that for C30U G52C C66G, 0.707. Consider C30U C31G A57U, for which the yeast fitness is at most 0.5. The result for C30U G44A A65C reads 0.553; that for C30U G38C A57G, at most 0.5.

Consider C30U G56A A69C, for which the yeast fitness turned out to be 0.566.

Take C30G G58C G63C: the yeast fitness is at most 0.5. The result for C30U A45G A65G reads 0.538; that for C31A C34G, at most 0.5; that for C31A C34U, 0.555. The result for C30G C33G C60G reads at most 0.5. With C30U G39C C60U, the yeast fitness is at most 0.5. The result for C30U A42G A43U U54A reads at most 0.5; that for C30U A45U C49G, 0.713; that for C31A A42G A43U G56C, at most 0.5. The result for C30U C46U A65C reads 0.658; that for C31A A42C C46U, 0.592. Then C31A A43C A45C, with at most 0.5. As for C30U U47A G67C A70U, the yeast fitness was at most 0.5. Then C30G C33A C49A, with 0.618. The result for C30G A69C reads 0.687; that for C30G A69G, at most 0.5.

On to C30U A42C G48C A65C, for which the yeast fitness was at most 0.5.

On to C31A A40C G52A C61A, for which the yeast fitness came to 0.528. Then C30G G56C C62U, with at most 0.5; and C30U G58A, with 0.919. The result for C30U G58C reads 0.822; that for C30U A70C, 0.869; that for C30U A70G, 0.941. The result for C30U A70U reads 0.962.
